MPTP inh: inhibitors of mitochondrial permeability transition pore; AID 602449; isolated mouse mitochondria, Ca2+ swelling absorbance, 30 min; inhibition, % at 10 µM; hit rate 1.4% among 360,000;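 active means inhibition of 50% or more, scaled per plate between neutral and stimulator controls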;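 further: 0% = DMSO wells given calcium and 100% = 1 mM EGTA wells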
V-ATPase pHluor: regulators of yeast V-ATPase proton transport; S. cerevisiae, pHLuorin cytosolic pH fluorescence; response, % at 10 µM; hit rate 0.37% among 350,000; in the data active means response mostly above about 7.3%, no sharp cut-off; inactive means mostly below about 5.4%; further: actives read high
rCAG binder: binds r(CAG) RNA repeats | r(CAG) RNA repeat, TO-PRO-1 dye displacement fluorescence | inhibition, % at 3 µM | hit rate 1.3% among 370,000;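 active means inhibition above the plate cutoff, the mean of all test compounds on that plate plus 3 SD, cut at about 35% in these data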;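 further: 0% = DMSO alone and 100% = 100 µM mitoxantrone as full dye displacement; higher means more dye released from RNA so lower well fluorescence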
Exocytosis inh: blocks lytic granule exocytosis | TALL-104 LAMP-1 surface exposure, flow cytometry; cells stimulated with thapsigargin and PMA | AID 651702 | hit rate 0.66% among 360,000 | inhibition, % at 10 µM;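 active means inhibition above about 55%, limit read from the data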
T cell HTS: T cell immune modulators affecting CD8 T cell-vesicle binding. response (vesicle binding), % at 7 µM. hit rate 0.068% among 330,000. 2C CD8+ T cell-vesicle binding, flow cytometry; stronger effect = lower value. AID 2052;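 active means response, share of CD8 T cells binding vesicles, and their 90th percentile fluorescence all below set limits, cut at about 80% in these data, passing the limit was not always enough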;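 further: values below 100% mean blocked vesicle binding to the CD8+ T cells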
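Benchmarks: naked versus QL9-loaded vesicles / Assay system: purified 2C TCR transgenic mouse naive CD8+ T cells / Technique: high-throughput flow cytometry with anti-B7-1 and anti-CD8 staining / Timing: Cell–vesicle co-incubation 1.5 h at 37 °C, staining 20 min on ice / Read-out: percent CD8+ FL2 mean versus row control / Probe or stimulus: QL9-loaded Drosophila micro-vesicles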
B2AR ag: activates human beta-2 adrenergic receptor causing internalization; P07550; AID 504454; hit rate 0.43% among 340,000; response, % (no concentration beside the values); Am2.2-beta2AR cells, FAP receptor internalization, flow cytometry;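 active means response above a set limit, near 3 SD of response in nonfluorescent compounds, cut at about 42% in these data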
Target sequence (P07550 whole entry, looked up): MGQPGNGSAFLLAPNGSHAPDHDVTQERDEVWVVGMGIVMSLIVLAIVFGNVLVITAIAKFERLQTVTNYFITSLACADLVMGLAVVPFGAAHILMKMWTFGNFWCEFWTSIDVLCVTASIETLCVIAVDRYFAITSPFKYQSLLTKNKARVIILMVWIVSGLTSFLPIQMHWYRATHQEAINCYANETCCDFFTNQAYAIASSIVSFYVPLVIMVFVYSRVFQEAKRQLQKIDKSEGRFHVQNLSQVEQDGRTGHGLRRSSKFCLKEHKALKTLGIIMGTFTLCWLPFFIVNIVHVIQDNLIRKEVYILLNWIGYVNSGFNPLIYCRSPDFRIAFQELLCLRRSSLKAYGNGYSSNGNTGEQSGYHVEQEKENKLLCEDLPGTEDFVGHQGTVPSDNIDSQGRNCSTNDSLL
rCAG bind conf: r(CAG) RNA repeat binding, confirmation. shares compounds with rCAG binder. TO-PRO-1 dye displacement fluorescence. inhibition, % at 3 µM. hit rate 70% among 4,300;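 active means inhibition above a per-plate cutoff, the mean inhibition of sample wells plus 3 SD, cut at about 35% in these data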;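 further: loss of TO-PRO-1 fluorescence as compound displaces dye from 1x1 AA loop RNA; 0% = DMSO only wells and 100% = 100 µM mitoxantrone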
dCAG dye counter: DNA CAG dye complex inhibition counter-screen; shares compounds with rCAG binder; d(CAG) DNA oligo TO-PRO-1 dye displacement, fluorescence; inhibition, % at 3 µM; hit rate 94% among 4,300; AID 652068;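 active means inhibition above its plate's cutoff, the mean test-well inhibition plus 3 SD, cut at about 4.8% in these data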;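 further: 0% = DNA dye mix with DMSO and 100% = 100 µM mitoxantrone; hits displace the dye from DNA and so lower well fluorescence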
* = called active by the depositor; nt = no result given. Rows were chosen to be rich in hits. Some 3.8% of all compounds tested hit in one or more screens of this group.

SMILES	MPTP inh	V-ATPase pHluor	rCAG binder	Exocytosis inh	T cell HTS	B2AR ag	rCAG bind conf	dCAG dye counter
COc1ccc([C@@H]2CC=C(C(=O)O)[C@H](c3ccc(C)cc3)N2S(=O)(=O)c2ccc(C)cc2)cc1OC	-2	1	40*	-10	186	-1	36*	7.8*
CCc1nnc(NS(=O)(=O)c2ccc(N=Cc3c(C)[nH]n(-c4ccc(Cl)cc4)c3=O)cc2)s1	7	-1	49*	8	612	4	84*	59*
O=S1(=O)c2ccc(Br)cc2OC[C@@H](Cc2ccccc2)N1Cc1cn(CCC2OCCO2)nn1	nt	nt	2	nt	nt	nt	nt	nt
CC1(C)Cc2c(C#N)c(NCC3CCCO3)nc(-c3ccco3)c2CO1 (stereo not drawn)	1	-3	8	6	185	2	nt	nt
O=C(NC1CCCCN(Cc2cccc(Cl)c2)C1=O)c1ccc2ccccc2c1 (stereo not drawn)	nt	nt	1	nt	nt	nt	nt	nt
COc1ccc(C(=O)OCC(=O)c2ccc(C3CCCCC3)cc2)cc1	0	2	2	-1	147	-3	nt	nt
NC(=S)NN=C1c2cc(S(=O)(=O)N3CCOCC3)ccc2-c2ccc(S(=O)(=O)N3CCOCC3)cc21	1	0	35*	0	281	9	46*	20*
O=C1c2ccccc2C(O)(c2ccccc2)N1c1ccc([N+](=O)[O-])cc1Cl (stereo not drawn)	2	3	40*	0	nt	4	40*	10*
COC(=O)c1ccc(C)c(NC(=O)CSc2sc3c(O)cc(=O)[nH]c3c2C#N)c1	-2	1	61*	2	439	6	45*	20*
O=C(NC1CCN(Cc2ccccc2)CC1)c1ccccc1NS(=O)(=O)c1ccc(F)c(F)c1	-1	1	36*	-1	nt	5	21	3
O=C1OC(c2ccc3ccccc3c2O)(c2ccc3ccccc3c2O)c2ccccc21	2	-1	63*	2	nt	-86	70*	35*
Cc1cc(Cl)ccc1OC(C)C(=O)Nc1ccc(S(=O)(=O)Nc2cnc3ccccc3n2)cc1 (stereo not drawn)	1	6	80*	14	205	20	90*	57*
O=C(O)c1ccc(Nc2nc(-c3ccccc3)cs2)cc1	1	-1	13	1	199	5	nt	nt
Cc1ccc(C2c3c(n[nH]c3C)C(=O)N2Cc2ccccc2)cc1 (stereo not drawn)	nt	nt	-1	nt	nt	nt	nt	nt
Cc1ccccc1NC(=O)CN1C(=O)N/C(=C\c2ccccc2OCc2ccc(C(=O)O)cc2)C1=O	0	-1	43*	-2	238	2	29	7.8*
O=C(Cn1cc(COc2ccc(Cl)c(Cl)c2)nn1)NS(=O)(=O)c1ccccc1C(F)(F)F	0	nt	59*	10	nt	nt	63*	16*
COc1ccc(/C=C2\SC(=S)N(Cc3cccnc3)C2=O)cc1C	0	-4	0	-1	221	10	nt	nt
Cc1cc(OCc2nn[nH]n2)c2c(C)c(Cc3ccccc3)c(=O)oc2c1	-2	-1	50*	3	269	-11	50*	13*
Cc1ccc(NC(=O)c2nc(S(=O)(=O)Cc3ccccc3)ncc2Cl)cc1	-1	1	0	33	408	13	nt	nt
NC(=O)/C=C\C(=O)Nc1cccc(C(F)(F)F)c1	2	-2	-2	-3	34	5	nt	nt
O=C(Nc1cc(S(=O)(=O)N2CCOCC2)ccc1O)c1ccc(NS(=O)(=O)c2ccc(Cl)s2)cc1	-14	2	64*	-1	201	-11	42*	12*
CCc1nnc(NS(=O)(=O)c2ccc(NC(=S)NC(=O)/C=C/c3ccccc3)cc2)s1	12	-1	87*	-11	324	18	85*	50*
O=C(c1cccc(F)c1F)N1CCCC(c2nc(-c3cccs3)no2)C1 (stereo not drawn)	nt	nt	-1	nt	nt	nt	nt	nt
O=C1C=CC(=O)c2c(O)c(N3CCN(CCOCCO)CC3)c(Br)c(O)c21	7	-4	53*	62*	nt	66*	68*	36*
CCOC(=O)Cc1csc(NS(=O)(=O)c2ccc3c4c(cccc24)C(=O)N3CC)n1	-8	0	56*	2	218	-9	47*	13*
SMILES	MPTP inh	V-ATPase pHluor	rCAG binder	Exocytosis inh	T cell HTS	B2AR ag	rCAG bind conf	dCAG dye counter
N#Cc1c(-c2ccccc2)nc(SCC(=O)Nc2nnc(C(F)(F)F)s2)[nH]c1=O	-1	0	46*	-1	147	-2	23	5.6*
C[C@H]1COc2cc(Br)ccc2S(=O)(=O)N1Cc1cn(CC2CCCCC2)nn1	nt	nt	0	nt	nt	nt	nt	nt
Cc1cc(NC(=O)CSc2nc(-c3ccccc3)c(C#N)c(=O)[nH]2)no1	-1	3	16	-3	908	16	nt	nt
NC(=S)Nc1ccc(Cl)c(Cl)c1	13	-3	-3	19	96	0	nt	nt
O=[N+]([O-])c1ccc2[nH]cc(S(=O)(=O)N3CCN(c4cccc(Cl)c4)CC3)c2c1	4	2	43*	21	240	9	37*	20*
CCOC(=O)C1=C(c2ccccc2)N=c2s/c(=C\c3ccco3)c(=O)n2C1c1cccs1 (stereo not drawn)	4	2	44*	1	669	6	29	20*
N#Cc1c(SCC(=O)Nc2cccc(C(F)(F)F)c2)sc2c(O)cc(=O)[nH]c12	2	4	52*	45	258	-2	35*	15*
Cc1ccccc1NC(=O)N(C)[C@H]1C[C@H]2c3[nH]c4c(-c5ccc6c(c5)OCO6)cccc4c3CCN2C[C@H]1[C@H](C)O	nt	nt	14	nt	nt	nt	nt	nt
O=C(NCCc1ccc(F)cc1)c1cc2ccccn2n1	nt	nt	2	nt	nt	nt	nt	nt
CC1(C)CC(=O)N(CC(=O)N2CCN(c3cccc(C(F)(F)F)c3)CC2)c2ccccc2S1(=O)=O	nt	nt	3	nt	nt	nt	nt	nt
CCOC(=O)c1c(NC(=O)C2C3C=CC(C3)C2C(=O)O)sc2c1CCC(CC)C2 (stereo not drawn)	5	3	38*	-2	267	2	64*	24*
CC(=O)CSc1nsc(SCC(C)=O)c1C#N	4	-1	35*	3	217	12	38*	18*
Cc1cc(NC(=O)CSc2sc3c(O)cc(=O)[nH]c3c2C#N)ccc1Br	0	0	51*	6	220	-1	59*	32*
C=CCN(C)CC#Cc1ccccc1C	nt	nt	0	nt	nt	nt	nt	nt
COc1ccc(-c2nc3ccccn3c2NCc2ccc3c(c2)OCO3)cc1	1	7	-6	3	971	-4	nt	nt
Oc1ccc(C=Nc2ccc(N3CCOCC3)cc2)c(O)c1	0	1	17	-3	153	5	nt	nt
CCCCNC(=O)NCCCN1CCN(c2ccc(F)cc2)CC1	nt	nt	2	nt	nt	nt	nt	nt
COCCn1c(SCc2ccc(C(=O)OC)o2)nc2ccccc2c1=O	3	-2	-5	-1	352	-2	nt	nt

Compound activity (PubChem BioAssay)
